# Bioassay records as filed in PubChem.
# Shown are actives, neighbours in structure and some others; about 3.1% of the full set was active somewhere.
# PAX8 reporter – inhibitors of PAX8-driven TPO luciferase reporter, primary screen, RMG-I cells, single concentration; actives 1.2% (n = 360,000); SteadyGlo, 24 h; inhibition, % at 12.6 µM; AID 652154, 2013;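 active = mean replicate inhibition at least 60% with every replicate also reaching 60%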;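 also: luciferase light reporting Pax8 driven TPO promoter activity; plate controls were median of neutral control wells for no effect and mitoxantrone controls for full effect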
# EWS-Fli block – EWS/Fli-driven NR0B1 reporter inhibitors, primary screen, A673 cells, NR0B1 luciferase, luminescence, MLPCN library; viability-normalised; inhibition, % at 12.6 µM; actives 0.67% (n = 350,000); AID 651661, 2012;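 active = mean inhibition of at least 50% after viability correction, with every replicate also passing that limit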;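 also: firefly luciferase signal divided by Alamar Blue viability fluorescence both relative to DMSO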
# PGC1a acetyl inh – inhibitors of PGC1a acetylation signal, primary screen, cell-based, U2OS, AlphaScreen, inhibitor mode; actives 0.17% (n = 350,000); inhibition, % at 15.6 µM; AID 651687, 2012; AlphaScreen anti-acetyl-lysine; with virally co-expressed GCN5 acetyltransferase;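 active = every replicate shows inhibition of at least 40%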;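 also: 0% = neutral control wells and 100% = positive control wells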
# Env fusion inh – inhibitors of HIV-1 Env-driven cell-cell fusion, primary screen, HeLa-JRFL effector, CEM21 target cells, luciferase | inhibition, % at 12.3 µM | actives 1.1% (n = 360,000) | AID 651610, 2012;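 active = mean replicate inhibition score of at least 50 and every replicate individually at or above 50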;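 also: 0% = plate neutral controls and 100% = maraviroc near 300 nM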
# FN deposition inh – inhibitors of fibronectin matrix deposition, primary screen, AH1F cells, Alexa488-fibronectin fluorescence, plate reader | AH1F fibroblasts, overnight | inhibition, % at 12.6 µM | actives 0.086% (n = 350,000) | AID 743247, 2014;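 active = mean inhibition across replicates of 30% or more, regardless of how many single replicates reach that level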;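 also: positive control wells lacked labelled fibronectin entirely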
#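 Assay system: AH1F fibroblasts / Quantity: 10000 cells per well / Medium: DMEM plus 2% serum, read in PBS / Reagent: labelled fibronectin 24 nM / Dosing: single dose, pinned / Times: 1 h cell attachment, overnight exposure to compound and label / Signal: fluorescence, ex 485 nm, em 525 nm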
# FGF22 binding – binders of human FGF22 protein, primary screen, FGF22 synaptogenesis inhibitor project, biophysical, thermal shift, single point; activity (Tm shift, normalised), % at 9.99 µM; recombinant FGF22 thermal shift, SYPRO orange fluorescence; percent of sucrose octasulfate shift, DMSO zero; actives 1.5% (n = 340,000); AID 651658, 2012; Fibroblast growth factor 22 (Homo sapiens), Q9HCT0;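 active = mean Tm shift, scaled 0 neutral to 100 positive control, at about 1.3% or above, every replicate too, limit read from the data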
# Target sequence (Q9HCT0 whole entry, looked up): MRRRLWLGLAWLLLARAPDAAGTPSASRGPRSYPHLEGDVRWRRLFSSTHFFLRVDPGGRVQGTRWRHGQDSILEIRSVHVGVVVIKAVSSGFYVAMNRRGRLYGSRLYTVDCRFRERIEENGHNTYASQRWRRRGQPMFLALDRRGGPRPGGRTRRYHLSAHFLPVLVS
# Numbers without * were called inactive; i = inactive; ? = inconclusive; . = no result shown; ! = repeats disagree; [ ] = dose if it differs, or a comment.
SMILES,PAX8 reporter,EWS-Fli block,PGC1a acetyl inh,Env fusion inh,FN deposition inh,FGF22 binding
Nc1ccc2nc(-c3ccccc3)[nH]c2c1,-94,.,.,-90,8,.
C[C@@H]1CCCCO[C@H](CN(C)Cc2ccccc2)[C@@H](C)CN([C@@H](C)CO)C(=O)c2cc(NC(=O)Nc3ccc(C(F)(F)F)cc3)ccc2O1,119*,?,5,88*[16.7 µM],4,-1
O=C(Nc1ccc(Cl)cc1)OCCn1nnnc1C(c1ccccc1Cl)N1CCOCC1 (stereo unspecified),8,.,.,113*,.,.
COc1ccccc1CNC(=O)C[C@H]1CC[C@@H]2[C@@H](COc3ccc(NC(=O)Nc4ccc(F)c(F)c4)cc3C(=O)N2C)O1,37,1,-3,.,-8,0
COc1ccc(NC(=O)COc2ccc(N(C)S(=O)(=O)c3ccc(Cl)cc3)cc2)cc1OC,42,31,-19,57*,1,0
C[C@@H]1CN([C@@H](C)CO)C(=O)c2cc(NC(=O)Nc3ccc(C(F)(F)F)cc3)ccc2O[C@@H](C)CCCCO[C@H]1CN(C)Cc1ccncc1,86*,14,-1,3[16.7 µM],.,-1
CCc1ccc(NC(=S)N(Cc2ccccc2)Cc2ccccn2)cc1,15,-13,-2,2,-9,44*
CCOC(=O)C1CCN(C(=O)COc2ccc([N+](=O)[O-])cc2)CC1,5,2,8,-6,3,43*
COC(=O)C[C@@H]1CC[C@H]2[C@H](COc3ccc(NC(=O)Nc4ccc(C)cc4)cc3C(=O)N2C)O1,10,-11,1,-1[16.7 µM],-9,0
C[C@H]1CN([C@@H](C)CO)S(=O)(=O)c2ccc(C#Cc3ccccc3)cc2O[C@H]1CN(C)C(=O)Nc1ccc2c(c1)OCO2,55,10,-8,-22[16.7 µM],-1,0
COc1cc(C(Nc2ccccn2)c2c(NC(=O)c3ccco3)sc(C)c2C)cc(OC)c1OC (stereo unspecified),-32,1,2,20,-21,44*
CC1OC(CC(=O)O)CC2=C1C(=O)c1c(O)cccc1C2=O (stereo unspecified),130*,32,75*,76*,59*,0
O=C(Nc1ccccc1)OCCN1CCN(Cc2ccccc2)CCC1=O,5,-1,5,-38,-1,0
COCC(=O)N1[C@H](CO)[C@H]2c3ccccc3N(C(=O)NC(C)C)C[C@H]21,-5,-9,4,.,.,0
CC(C)NC(=O)C1CCN(C2CCN(C(=O)c3cc4c(s3)CCCCC4)CC2)CC1,12,6,-2,-3,1,0
COC(=O)Cc1cc(=O)[nH]c(/N=C(\N)Nc2cccc(C)c2)n1,17,-6,.,8,-6,43*
CCC(=O)Nc1ccc2c(c1)C(=O)N(C)C[C@@H](OC)[C@H](C)CN(Cc1ccc(-c3ccccn3)cc1)[C@H](C)CO2,.,-7,-5,-18[16.7 µM],-4,0
Cc1cccc(NC(=O)C(=O)NCCCN2CCOCC2)c1,17,1,-3,5,6,43*
CCOc1ccccc1C1CC(=O)Nc2cc3c(cc21)OCO3 (stereo unspecified),.,.,.,?,-18,.
COc1ccc(NC(=O)COc2cc(C)cc(C)c2)cc1S(=O)(=O)N1CCCCC1,53,50,-6,61*,-1,0
CCC(=O)N1CC2(C1)[C@H](c1ccccc1)[C@@H](CO)N2CC1CCOCC1,.,3,6,.,-11,0
COc1ccccc1CCc1nnc(CCC(=O)N(C)Cc2cccc3cnccc23)o1,-112,-90,-11,21,-6,44*
Cc1sc2ncnc(N3CCN(c4ncccn4)CC3)c2c1C,.,.,-2,.,.,.
CN(C)c1ccc2c(c1)[C@@H]1C[C@H](CC(=O)NCc3ccc(Cl)cc3)O[C@H](CO)[C@@H]1O2,-1,-1,-10,-16[16.7 µM],-9,-1
O=C(NC1CCCC(C(F)(F)F)C1)c1ccc([N+](=O)[O-])o1 (stereo unspecified),76*,22,.,.,1,0
SMILES,PAX8 reporter,EWS-Fli block,PGC1a acetyl inh,Env fusion inh,FN deposition inh,FGF22 binding
CC(C)c1ccc(-n2c(-c3ccccc3)c[n+]3c2CCc2ccccc2-3)cc1,90*,59*,-4,49,13,0
Cc1ccc(S(=O)(=O)N(C)C[C@@H]2Oc3ccc(NC(=O)Nc4ccc5c(c4)OCO5)cc3CC(=O)N([C@@H](C)CO)C[C@@H]2C)cc1,52,63*,-7,-137[16.7 µM],.,0
O=[N+]([O-])c1ccc(/C=N/Nc2nc(NCc3ccccc3)nc(N3CCOCC3)n2)cc1,16,5,.,17,2,42
CC(NC(=O)CSc1nc2sc3c(c2c(=O)n1-c1ccccc1)CCCC3)c1ccccc1 (stereo unspecified),.,.,-18,103*,9,.
Cc1ccc(NC(=S)NC2CCCCC2)cc1S(=O)(=O)N(C)C,6,-16,.,10,2,2.7*
CN1CCN(CCCN(Cc2ccco2)C(=S)Nc2ccc(Cl)cc2)CC1,10,7,-23,0,5,43*
OCC1CCN(Cc2cn(Cc3ccccc3)nc2-c2cc3ccccc3o2)CC1,0,-1,-12,5,5,44*
O=C(CN1C(=O)c2ccccc2S1(=O)=O)c1ccc2c(c1)OCCCO2,104*,89*,-4,91*,-1,.
CO[C@H]1CN(C)C(=O)c2ccc(NC(=O)C3CCC3)cc2OC[C@@H](C)N(C(=O)NC(C)C)C[C@@H]1C,.,9,2,-13[16.7 µM],8,0
COc1ccccc1NC(=O)c1oc2ccccc2c1NC(=O)c1cc(OC)c(OC)c(OC)c1,.,60*,4,.,.,0
O=C(C[C@H]1CC[C@@H]2[C@H](COC[C@@H](O)CN2S(=O)(=O)c2cccc(Cl)c2)O1)Nc1ccc(-c2ccccc2)cc1,106*,-2,-7,.,7,1.3*
O=C(/C=C\c1ccccc1)Nc1ccc(NC(=O)c2ccco2)cc1,-6,-11,1,5,2,1.5*
CN1C2CCC1/C(=C\c1ccc(F)cc1)C(=O)/C2=C/c1ccc(F)cc1,10,.,.,0,-6,.
CCC(=O)Nc1ccc2c(c1)OC[C@@H](C)N(C(C)=O)C[C@H](C)[C@H](OC)CN(C)C2=O,.,1,4,-35[16.7 µM],0,0
O=C(CN1C(=O)c2ccccc2S1(=O)=O)c1ccc(OC(F)F)cc1,.,.,-1,.,.,.
C=CCSc1nnc(NC(=O)C2CC(=O)N(c3ccc4c(c3)OCCO4)C2)s1 (stereo unspecified),81*,11,2,i,-4,0
C[C@@H]1CCCCO[C@@H](CN(C)Cc2ccc3c(c2)OCO3)[C@@H](C)CN([C@H](C)CO)C(=O)c2cc(NS(=O)(=O)c3ccc(Cl)cc3)ccc2O1,-17,-1,6,4[16.7 µM],-11,.
Fc1ccc(COc2ccc(Br)cc2CNCc2ccncc2)cc1,.,.,3,35,-3,.
